Test results: ChEMBL document CHEMBL4689842, “EUbOPEN Chemogenomics Library wave 1” (2021)

Test system: HEK-293T
Test: Multiplex assay against HEK293T;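 for Population Tubulin-Different-Phenotype (%): share of the cells with healthy nuclei that show this phenotype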
Type: toxicity, cell-based
Details: human
Procedure, shortened: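 On a CQ1 microscope at 37°C and 5% CO2, live cells were imaged after compound addition. They had been stained at seeding with Hoechst33342, BioTracker Green Microtubule Cytoskeleton Dye, MitoTracker Red and Annexin V Alexa Fluor 680. CellPathfinder machine-learning gating assigned cells to Hoechst high-intensity objects or normal cells, normal cells to healthy, pyknosed or fragmented nuclei, and pyknosed cells to mitotic or apoptotic. Tubulin, mitochondrial-mass and membrane-permeability phenotypes are per cents of healthy-nucleus cells.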

[1] = 12 h, 1 µM, compound concentration 1 uM, replicate 1
[2] = 12 h, 1 µM, compound concentration 1 uM, replicate 2
[3] = 12 h, 10 µM, compound concentration 10 uM, replicate 1
[4] = 12 h, 10 µM, compound concentration 10 uM, replicate 2
[5] = 24 h, 1 µM, compound concentration 1 uM, replicate 1
[6] = 24 h, 1 µM, compound concentration 1 uM, replicate 2
[7] = 24 h, 10 µM, compound concentration 10 uM, replicate 1
[8] = 24 h, 10 µM, compound concentration 10 uM, replicate 2
[9] = 48 h, 1 µM, compound concentration 1 uM, replicate 1
[10] = 48 h, 1 µM, compound concentration 1 uM, replicate 2
[11] = 48 h, 10 µM, compound concentration 10 uM, replicate 1
[12] = 48 h, 10 µM, compound concentration 10 uM, replicate 2

SMILES: C=C1/C(=C\C=C2/CCC[C@]3(C)[C@@H]([C@H](C)/C=C/[C@H](C)C(C)C)CC[C@@H]23)C[C@@H](O)C[C@@H]1O [DOXERCALCIFEROL]
- Population Apoptotic (%) [1]: 53%
- Population Fragmented Nuclei (%) [1]: 17%
- Population Healthy Nuclei (%) [1]: 26%
- Population Hoechst High Intensity Objects (%) [1]: 23%
- Population Membrane Permeable-Phenotype (%) [1]: 3%
- Population Mitochondria Different-Phenotype (%) [1]: 78%
- Population Mitotic Cells (%) [1]: 46%
- Population Normal (%) [1]: 76%
- Population Pyknosed Nuclei (%) [1]: 55%
- Population Tubulin-Different-Phenotype (%) [1]: 12%
- Total Cell Count [1]: 156
- Population Apoptotic (%) [2]: 10%
- Population Fragmented Nuclei (%) [2]: 7%
- Population Healthy Nuclei (%) [2]: 44%
- Population Hoechst High Intensity Objects (%) [2]: 2%
- Population Membrane Permeable-Phenotype (%) [2]: 4%
- Population Mitochondria Different-Phenotype (%) [2]: 11%
- Population Mitotic Cells (%) [2]: 89%
- Population Normal (%) [2]: 97%
- Population Pyknosed Nuclei (%) [2]: 48%
- Population Tubulin-Different-Phenotype (%) [2]: 11%
- Total Cell Count [2]: 240
- Population Apoptotic (%) [3]: 50%
- Population Fragmented Nuclei (%) [3]: 15%
- Population Healthy Nuclei (%) [3]: 25%
- Population Hoechst High Intensity Objects (%) [3]: 16%
- Population Membrane Permeable-Phenotype (%) [3]: 2%
- Population Mitochondria Different-Phenotype (%) [3]: 71%
- Population Mitotic Cells (%) [3]: 49%
- Population Normal (%) [3]: 83%
- Population Pyknosed Nuclei (%) [3]: 59%
- Population Tubulin-Different-Phenotype (%) [3]: 34%
- Total Cell Count [3]: 180
- Population Apoptotic (%) [4]: 13%
- Population Fragmented Nuclei (%) [4]: 7%
- Population Healthy Nuclei (%) [4]: 35%
- Population Hoechst High Intensity Objects (%) [4]: 3%
- Population Membrane Permeable-Phenotype (%) [4]: 6%
- Population Mitochondria Different-Phenotype (%) [4]: 20%
- Population Mitotic Cells (%) [4]: 86%
- Population Normal (%) [4]: 96%
- Population Pyknosed Nuclei (%) [4]: 56%
- Population Tubulin-Different-Phenotype (%) [4]: 23%
- Total Cell Count [4]: 211
- Population Apoptotic (%) [5]: 52%
- Population Fragmented Nuclei (%) [5]: 22%
- Population Healthy Nuclei (%) [5]: 27%
- Population Hoechst High Intensity Objects (%) [5]: 23%
- Population Membrane Permeable-Phenotype (%) [5]: 0%
- Population Mitochondria Different-Phenotype (%) [5]: 63%
- Population Mitotic Cells (%) [5]: 47%
- Population Normal (%) [5]: 76%
- Population Pyknosed Nuclei (%) [5]: 50%
- Population Tubulin-Different-Phenotype (%) [5]: 30%
- Total Cell Count [5]: 170
- Population Apoptotic (%) [6]: 10%
- Population Fragmented Nuclei (%) [6]: 7%
- Population Healthy Nuclei (%) [6]: 59%
- Population Hoechst High Intensity Objects (%) [6]: 3%
- Population Membrane Permeable-Phenotype (%) [6]: 9%
- Population Mitochondria Different-Phenotype (%) [6]: 5%
- Population Mitotic Cells (%) [6]: 89%
- Population Normal (%) [6]: 96%
- Population Pyknosed Nuclei (%) [6]: 32%
- Population Tubulin-Different-Phenotype (%) [6]: 12%
- Total Cell Count [6]: 305
- Population Apoptotic (%) [7]: 39%
- Population Fragmented Nuclei (%) [7]: 20%
- Population Healthy Nuclei (%) [7]: 26%
- Population Hoechst High Intensity Objects (%) [7]: 18%
- Population Membrane Permeable-Phenotype (%) [7]: 7%
- Population Mitochondria Different-Phenotype (%) [7]: 78%
- Population Mitotic Cells (%) [7]: 60%
- Population Normal (%) [7]: 81%
- Population Pyknosed Nuclei (%) [7]: 52%
- Population Tubulin-Different-Phenotype (%) [7]: 58%
- Total Cell Count [7]: 191
- Population Apoptotic (%) [8]: 25%
- Population Fragmented Nuclei (%) [8]: 9%
- Population Healthy Nuclei (%) [8]: 56%
- Population Hoechst High Intensity Objects (%) [8]: 1%
- Population Membrane Permeable-Phenotype (%) [8]: 10%
- Population Mitochondria Different-Phenotype (%) [8]: 7%
- Population Mitotic Cells (%) [8]: 74%
- Population Normal (%) [8]: 98%
- Population Pyknosed Nuclei (%) [8]: 34%
- Population Tubulin-Different-Phenotype (%) [8]: 37%
- Total Cell Count [8]: 255
- Population Apoptotic (%) [9]: 46%
- Population Fragmented Nuclei (%) [9]: 19%
- Population Healthy Nuclei (%) [9]: 33%
- Population Hoechst High Intensity Objects (%) [9]: 16%
- Population Membrane Permeable-Phenotype (%) [9]: 0%
- Population Mitochondria Different-Phenotype (%) [9]: 34%
- Population Mitotic Cells (%) [9]: 53%
- Population Normal (%) [9]: 83%
- Population Pyknosed Nuclei (%) [9]: 47%
- Population Tubulin-Different-Phenotype (%) [9]: 36%
- Total Cell Count [9]: 180
- Population Apoptotic (%) [10]: 9%
- Population Fragmented Nuclei (%) [10]: 7%
- Population Healthy Nuclei (%) [10]: 81%
- Population Hoechst High Intensity Objects (%) [10]: 3%
- Population Membrane Permeable-Phenotype (%) [10]: 4%
- Population Mitochondria Different-Phenotype (%) [10]: 2%
- Population Mitotic Cells (%) [10]: 90%
- Population Normal (%) [10]: 97%
- Population Pyknosed Nuclei (%) [10]: 11%
- Population Tubulin-Different-Phenotype (%) [10]: 14%
- Total Cell Count [10]: 601
- Population Apoptotic (%) [11]: 42%
- Population Fragmented Nuclei (%) [11]: 23%
- Population Healthy Nuclei (%) [11]: 35%
- Population Hoechst High Intensity Objects (%) [11]: 17%
- Population Membrane Permeable-Phenotype (%) [11]: 5%
- Population Mitochondria Different-Phenotype (%) [11]: 35%
- Population Mitotic Cells (%) [11]: 57%
- Population Normal (%) [11]: 82%
- Population Pyknosed Nuclei (%) [11]: 40%
- Population Tubulin-Different-Phenotype (%) [11]: 33%
- Total Cell Count [11]: 193
- Population Apoptotic (%) [12]: 22%
- Population Fragmented Nuclei (%) [12]: 9%
- Population Healthy Nuclei (%) [12]: 79%
- Population Hoechst High Intensity Objects (%) [12]: 2%
- Population Membrane Permeable-Phenotype (%) [12]: 6%
- Population Mitochondria Different-Phenotype (%) [12]: 4%
- Population Mitotic Cells (%) [12]: 77%
- Population Normal (%) [12]: 97%
- Population Pyknosed Nuclei (%) [12]: 11%
- Population Tubulin-Different-Phenotype (%) [12]: 24%
- Total Cell Count [12]: 475
